Laboratory results reported in ChEMBL document CHEMBL1926577, “Novel 1,3,4-heterodiazole analogues: synthesis and in-vitro antitumor activity” (2012).

Tests used:
Format in all cases: functional
LOX IMVI = test: Growth inhibition of human LOXIMVI cells at 10 uM after 48 hrs by coulter counter method; details: read-out: GI
In short: (§1)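 NCI 60-cell-line panel, single dose. Compound dissolved first in DMSO, then diluted in phosphate-buffered saline so that every final dilution held under 1% DMSO. Duplicate wells received cells at 6 × 10⁴ cells/ml. Controls held PBS/DMSO at the same dilution. Plates were incubated 48 h at 37 °C under 5% CO₂. Cells were then diluted 10-fold in saline and counted on a Coulter counter, with counts corrected for the dilution. Results are given as percent growth inhibition.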

SF-268 = test: Growth inhibition of human SF268 cells at 10 uM after 48 hrs by coulter counter method; details: SF-268, 48 h, read-out: GI; in short: as §1
SNB-19 = test: Growth inhibition of human SNB19 cells at 10 uM after 48 hrs by coulter counter method; details: SNB-19, 48 h, read-out: GI; in short: as §1
OVCAR-8 = test: Growth inhibition of human OVCAR8 cells at 10 uM after 48 hrs by coulter counter method; details: OVCAR-8, 48 h, read-out: GI; in short: as §1
NCI/ADR-RES = test: Growth inhibition of human NCI/ADR-RES cells at 10 uM after 48 hrs by coulter counter method; details: read-out: GI; in short: as §1
UO-31 = test: Growth inhibition of human UO31 cells at 10 uM after 48 hrs by coulter counter method; details: UO-31, 48 h, read-out: GI; in short: as §1
MCF7 = test: Growth inhibition of human MCF7 cells at 10 uM after 48 hrs by coulter counter method; details: MCF7, 48 h, read-out: GI; in short: as §1
SR = test: Growth inhibition of human SR cells at 10 uM after 48 hrs by coulter counter method; details: read-out: GI; in short: as §1
BT-549 = test: Growth inhibition of human BT549 cells at 10 uM after 48 hrs by coulter counter method; details: BT-549, 48 h, read-out: GI; in short: as §1
NCI-H522 = test: Growth inhibition of human NCI-H522 cells at 10 uM after 48 hrs by coulter counter method; details: NCI-H522, 48 h, read-out: GI; in short: as §1
SNB-75 = test: Growth inhibition of human SNB75 cells at 10 uM after 48 hrs by coulter counter method; details: SNB-75, 48 h, read-out: GI; in short: as §1
MDA-MB-468 = test: Growth inhibition of human MDA-MB-468 cells at 10 uM after 48 hrs by coulter counter method; details: MDA-MB-468, 48 h, read-out: GI; in short: as §1
MOLT-4 = test: Growth inhibition of human MOLT4 cells at 10 uM after 48 hrs by coulter counter method; details: MOLT-4, 48 h, read-out: GI; in short: as §1
SN12C = test: Growth inhibition of human SN12C cells at 10 uM after 48 hrs by coulter counter method; details: read-out: GI; in short: as §1
MDA-MB-435 = test: Growth inhibition of human MDA-MB-435 cells at 10 uM after 48 hrs by coulter counter method; details: MDA-MB-435, 48 h, read-out: GI; in short: as §1
A498 = test: Growth inhibition of human A498 cells at 10 uM after 48 hrs by coulter counter method; details: A498, 48 h, read-out: GI; in short: as §1
CAKI-1 = test: Growth inhibition of human Caki1 cells at 10 uM after 48 hrs by coulter counter method; details: CAKI-1, 48 h, read-out: GI; in short: as §1
RPMI-8226 = test: Growth inhibition of human RPMI8226 cells at 10 uM after 48 hrs by coulter counter method; details: RPMI-8226, 48 h, read-out: GI; in short: as §1
A549 = test: Growth inhibition of human A549 cells at 10 uM after 48 hrs by coulter counter method; details: A549, 48 h, read-out: GI; in short: as §1
IGROV-1 = test: Growth inhibition of human IGROV1 cells at 10 uM after 48 hrs by coulter counter method; details: IGROV-1, 48 h, read-out: GI; in short: as §1
NCI-H226 = test: Growth inhibition of human NCI-H226 cells at 10 uM after 48 hrs by coulter counter method; details: NCI-H226, 48 h, read-out: GI; in short: as §1
M14 = test: Growth inhibition of human M14 cells at 10 uM after 48 hrs by coulter counter method; details: M14, 48 h, read-out: GI; in short: as §1
K562 = test: Growth inhibition of human K562 cells at 10 uM after 48 hrs by coulter counter method; details: K562, 48 h, read-out: GI; in short: as §1
CCRF-CEM = test: Growth inhibition of human CCRF-CEM cells at 10 uM after 48 hrs by coulter counter method; details: read-out: GI; in short: as §1
786-0 = test: Growth inhibition of human 786-0 cells at 10 uM after 48 hrs by coulter counter method; details: 786-0, 48 h, read-out: GI; in short: as §1
SK-MEL-2 = test: Growth inhibition of human SK-MEL-2 cells at 10 uM after 48 hrs by coulter counter method; details: SK-MEL-2, 48 h, read-out: GI; in short: as §1
HCT-15 = test: Growth inhibition of human HCT15 cells at 10 uM after 48 hrs by coulter counter method; details: HCT-15, 48 h, read-out: GI; in short: as §1
U-251 = test: Growth inhibition of human U251 cells at 10 uM after 48 hrs by coulter counter method; details: U-251, 48 h, read-out: GI; in short: as §1
PC-3 = test: Growth inhibition of human PC3 cells at 10 uM after 48 hrs by coulter counter method; details: PC-3, 48 h, read-out: GI; in short: as §1
T47D = test: Growth inhibition of human T47D cells at 10 uM after 48 hrs by coulter counter method; details: read-out: GI; in short: as §1
SK-MEL-28 = test: Growth inhibition of human SK-MEL-28 cells at 10 uM after 48 hrs by coulter counter method; details: SK-MEL-28, 48 h, read-out: GI; in short: as §1
ACHN = test: Growth inhibition of human ACHN cells at 10 uM after 48 hrs by coulter counter method; details: read-out: GI; in short: as §1
HL-60(TB) = test: Growth inhibition of human HL-60(TB) cells at 10 uM after 48 hrs by coulter counter method; details: HL-60, 48 h, read-out: GI
In short: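 Single-dose screen on the NCI 60-line panel (leukemia subpanel). Compound is dissolved in DMSO and diluted in PBS, with final DMSO below 1%. Duplicate wells hold 6 × 10⁴ cells/ml at 37 °C, 5% CO₂, for 48 h. Cells are counted by Coulter counter after 10-fold saline dilution. Read-out is percent growth versus PBS/DMSO controls, expressed as % growth inhibition.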

UACC-257 = test: Growth inhibition of human UACC257 cells at 10 uM after 48 hrs by coulter counter method; details: UACC-257, 48 h, read-out: GI; in short: as §1
Malme-3M = test: Growth inhibition of human MALME-3M cells at 10 uM after 48 hrs by coulter counter method; details: read-out: GI; in short: as §1
TK-10 = test: Growth inhibition of human TK10 cells at 10 uM after 48 hrs by coulter counter method; details: TK-10, 48 h, read-out: GI; in short: as §1
HT-29 = test: Growth inhibition of human HT-29 cells at 10 uM after 48 hrs by coulter counter method; details: HT-29, 48 h, read-out: GI; in short: as §1
NCI-H23 = test: Growth inhibition of human NCI-H23 cells at 10 uM after 48 hrs by coulter counter method; details: NCI-H23, 48 h, read-out: GI; in short: as §1
NCI-H322M = test: Growth inhibition of human NCI-H322M cells at 10 uM after 48 hrs by coulter counter method; details: read-out: GI; in short: as §1
HCT-116 = test: Growth inhibition of human HCT116 cells at 10 uM after 48 hrs by coulter counter method; details: HCT-116, 48 h, read-out: GI; in short: as §1
SK-MEL-5 = test: Growth inhibition of human SK-MEL-5 cells at 10 uM after 48 hrs by coulter counter method; details: SK-MEL-5, 48 h, read-out: GI; in short: as §1
SF-295 = test: Growth inhibition of human SF295 cells at 10 uM after 48 hrs by coulter counter method; details: SF-295, 48 h, read-out: GI; in short: as §1
EKVX = test: Growth inhibition of human EKVX cells at 10 uM after 48 hrs by coulter counter method; details: read-out: GI; in short: as §1
KM12 = test: Growth inhibition of human KM12 cells at 10 uM after 48 hrs by coulter counter method; details: KM12, 48 h, read-out: GI; in short: as §1
UACC-62 = test: Growth inhibition of human UACC62 cells at 10 uM after 48 hrs by coulter counter method; details: UACC-62, 48 h, read-out: GI; in short: as §1

Measured: inhibition of growth at 10 µM

O=C1N=C2OC(c3ccccc3)=NN2C1=O
20.5%: UO-31
15.2%: UACC-257
12.5%: NCI-H322M
< 10%: all other assays above
